Two compounds from ChEMBL document CHEMBL1149773, “Synthesis, determination of the lipophilicity, anticancer and antimicrobial properties of some fused 1,2,4-triazole derivatives” (Eur J Med Chem, 2008) can be followed below.

The test system of assay [1] is Pseudomonas aeruginosa. Put plainly: Antimicrobial activity against Pseudomonas aeruginosa ATCC 27853 at 572.4 uM by disc-diffusion method. The class given is functional. To be noted: read-out: IZ. The method, boiled down: (§1)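 Kirby–Bauer disc diffusion: 5 mm paper discs soaked in compound solution in DMSO (100 or 200 µg/mL; reference drugs 200 µg/mL) and laid on inoculated Mueller-Hinton agar (bacteria) or Sabouraud agar (C. albicans, Aspergillus). DMSO discs were the control. Plates ran 24 h at 35 °C. Inhibition zone diameter was scored 0–10 mm R, 11–16 mm I, 17–25 mm S; triplicate.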

The subject of assay [2] is Proteus vulgaris. Briefly: Antimicrobial activity against Proteus vulgaris at 572.4 uM by disc-diffusion method. The class given is functional. To be noted: read-out: IZ. The method, boiled down: as §1
(In general: A growth-free zone around the sample is the usual read-out of agar diffusion tests.)

Assay [3] deals with Klebsiella pneumoniae. Put plainly: Antimicrobial activity against Klebsiella pneumoniae at 572.4 uM by disc-diffusion method. The class given is functional. To be noted: read-out: IZ. The method, boiled down: as §1
The test system of assay [4] is Klebsiella aerogenes. Briefly: Antimicrobial activity against Enterobacter aerogenes at 572.4 uM by disc-diffusion method. The class given is functional. To be noted: read-out: IZ. The method, boiled down:
as §1

In assay [5] the test system is Staphylococcus aureus. Put plainly: Antimicrobial activity against Staphylococcus aureus ATCC 25923 at 572.4 uM by disc-diffusion method. It counts as functional. To be noted: read-out: IZ. The method, boiled down:
(§2)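 Kirby–Bauer disc diffusion on Mueller-Hinton medium. Sterile 5 mm paper discs are impregnated with agent dissolved in DMSO and placed on inoculated agar. DMSO discs serve as solvent control. Plates are incubated 24 h at 35 °C. Inhibition zone diameter is scored as 0–10 mm resistant, 11–16 mm intermediate, or 17–25 mm susceptible. Each assay is run three times.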

Assay [6] relates to Staphylococcus epidermidis. Put plainly: Antimicrobial activity against Staphylococcus epidermidis at 572.4 uM by disc-diffusion method. The note with it: read-out: IZ. The class given is functional. The method, boiled down:
as §1

In assay [7] the test system is Streptococcus pyogenes. Put plainly: Antimicrobial activity against Streptococcus pyogenes at 572.4 uM by disc-diffusion method. The class given is functional. The note with it: read-out: IZ. The method, boiled down:
as §2

In assay [8] the test system is Streptococcus agalactiae. Put plainly: Antimicrobial activity against Streptococcus agalactiae at 572.4 uM by disc-diffusion method. It counts as functional. The note with it: read-out: IZ. The method, boiled down:
as §2

The test system of assay [9] is Candida albicans. Put plainly: Antimicrobial activity against Candida albicans ATCC 10231 at 572.4 uM by disc-diffusion method. It counts as functional. To be noted: read-out: IZ. The method, boiled down:
as §1

The test system of assay [10] is Aspergillus sp. Put plainly: Antimicrobial activity against Aspergillus sp. at 572.4 uM by disc-diffusion method. The class given is functional. The note with it: read-out: IZ. The method, boiled down:
as §1

The test system of assay [11] is Staphylococcus aureus. Put plainly: Antimicrobial activity against Staphylococcus aureus ATCC 25923 after 24 hrs by microdilution assay. The class given is functional. The note with it: ATCC 25923, 24 h.
The test system of assay [12] is Pseudomonas aeruginosa. Put plainly: Antimicrobial activity against Pseudomonas aeruginosa ATCC 27853 after 24 hrs by microdilution assay. The class given is functional. The note with it: ATCC 27853, 24 h.
The test system of assay [13] is Escherichia coli. Put plainly: microbe, parasite or virus in culture. The note with it: ATCC 25922, read-out: IZ.
The test system of assay [14] is Pseudomonas aeruginosa. Put plainly: Antimicrobial activity against Pseudomonas aeruginosa ATCC 27853 at 480.6 uM by disc-diffusion method. The class given is functional. The note with it: read-out: IZ. The method, boiled down: as §1
In assay [15] the test system is Proteus vulgaris. Briefly: Antimicrobial activity against Proteus vulgaris at 480.6 uM by disc-diffusion method. The class given is functional. The note with it: read-out: IZ. The method, boiled down:
as §1

The subject of assay [16] is Klebsiella pneumoniae. Put plainly: Antimicrobial activity against Klebsiella pneumoniae at 480.6 uM by disc-diffusion method. The class given is functional. The note with it: read-out: IZ. The method, boiled down: as §1
Assay [17] concerns Klebsiella aerogenes. Briefly: Antimicrobial activity against Enterobacter aerogenes at 480.6 uM by disc-diffusion method. It counts as functional. To be noted: read-out: IZ. The method, boiled down:
as §1

In assay [18] the test system is Staphylococcus aureus. Briefly: Antimicrobial activity against Staphylococcus aureus ATCC 25923 at 480.6 uM by disc-diffusion method. The class given is functional. To be noted: read-out: IZ. The method, boiled down: as §1
In assay [19] the test system is Staphylococcus epidermidis. Briefly: Antimicrobial activity against Staphylococcus epidermidis at 480.6 uM by disc-diffusion method. It counts as functional. To be noted: read-out: IZ. The method, boiled down: as §1
In assay [20] the test system is Streptococcus pyogenes. Put plainly: Antimicrobial activity against Streptococcus pyogenes at 480.6 uM by disc-diffusion method. The class given is functional. To be noted: read-out: IZ. The method, boiled down:
as §1

For assay [21], the system named is Streptococcus agalactiae. Put plainly: Antimicrobial activity against Streptococcus agalactiae at 480.6 uM by disc-diffusion method. The note with it: read-out: IZ. It counts as functional. The method, boiled down:
as §1

In assay [22] the test system is Aspergillus sp. Put plainly: Antimicrobial activity against Aspergillus sp. at 480.6 uM by disc-diffusion method. The class given is functional. To be noted: read-out: IZ. The method, boiled down: as §1
For assay [23], the system named is Candida albicans. Put plainly: Antimicrobial activity against Candida albicans ATCC 10231 after 24 hrs by microdilution assay. It counts as functional. To be noted: ATCC 10231, 24 h.
Assay [24] deals with Escherichia coli. Put plainly: Antimicrobial activity against Escherichia coli ATCC 25922 at 480.6 uM by disc-diffusion method. It counts as functional. The note with it: read-out: IZ. The method, boiled down: as §1
In assay [25] the test system is Candida albicans. Put plainly: microbe, parasite or virus in culture. To be noted: ATCC 10231, read-out: IZ.

Each structure is given as a SMILES string. ≈ marks a conversion by molar mass, not a printed value.

In general, MIC refers to the smallest concentration in the dilution series that meets the test's criterion for growth inhibition. Read a low MIC as greater potency. On to `CC1(C)S[C@@H]2[C@H](NC(=O)[C@H](N)c3ccccc3)C(=O)N2[C@H]1C(=O)O` [AMPICILLIN], for which the zone of inhibition at 572.4 µM in assay [1] was 11 mm; in [2], 0 mm; in [3], 0 mm; in assay [4] it was 0 mm; in assay [5], 17 mm; in assay [6], 11 mm. Further, the zone of inhibition at 572.4 µM worked out at 17 mm in [7]; 17 mm in [8]; 0 mm in [9]; 0 mm in [10]; 17 mm in assay [13]. For the same compound, the figures for the minimum inhibitory concentration (MIC) in [11] and in assay [12] were 35.8 µM (≈ 12.5 µg/mL) and > 358 µM, respectively.

`Clc1ccc(COC(Cn2ccnc2)c2ccc(Cl)cc2Cl)c(Cl)c1` (stereo not given) [MICONAZOLE]: the zone of inhibition at 480.6 µM in assay [14], in assay [15], in assay [16], in assay [17], in [18] and in [19] was 0 mm each time. The zone of inhibition at 480.6 µM worked out at 0 mm in assay [20]; 0 mm in assay [21]; 0 mm in assay [22]; 0 mm in assay [24]; 17 mm in [25]. The compound also registered an MIC in assay [23] of 37.5 µM (≈ 15.6 µg/mL).
